Screening data from PubChem.
Beta2AR agonist: human beta-2 adrenergic receptor agonism by FAP; Am2.2-beta2AR cells, FAP receptor internalization, flow cytometry; response, % (test concentration not listed); hit rate 0.43% among 340,000;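 active = response above a set limit, near 3 SD of response in nonfluorescent compounds, cut at about 42% in these data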
MEKK2mut PB1 HTS: signal of MEK5 binding to mutant human MEKK2 PB1 domain; hit rate 0.35% among 290,000; AID 1530; percent response, % at 10 µM; bead flow cytometry, Alexa488-MEK5 binding to MEKK2 mutant; in the data active = percent response above about 24%, passing the limit was not always enough
MEKK3 PB1 HTS: raises or lowers MEK5 binding to the human MEKK3 PB1 domain | bead-based flow cytometry, Alexa488-MEK5 binding to MEKK3; actives lie on both sides; 0 = blocked by unlabeled MEK5, 100 = vehicle | hit rate 1.4% among 290,000 | binding response (% of control), % at 10 µM | Q99759;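 active = binding response more than 3 SD above or below the average of its plate-row segment, actives on both sides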;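 note: Alexa488 bead fluorescence after subtracting the streptavidin-only scavenger bead signal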
Dynein cargo inh: blocks dynein driven cargo transport along microtubules. z-score, hits read low. hit rate 0.47% among 220,000. 3617.4 mouse cells, GR-EGFP nuclear translocation imaging; test concentration mostly 20 µM; stimulated with dexamethasone, 1 µM; stronger effect = lower value;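 active = plate z-score of nuclear minus cytoplasmic receptor signal below a set negative limit, without overly bright fluorescence or cell loss, cut at about -3.5 in these data, passing the limit was not always enough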;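 note: z-score of nuclear minus cytoplasmic ring GR-EGFP intensity difference per well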
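medium = tetracycline-free induction medium containing charcoal-stripped FBS | probe or stimulus = dexamethasone, 1.0 µM final | timing = 48 h induction, then 1 h compound, then 30 min agonist, 37 °C | detection = automated 10x imaging of fixed Hoechst-stained cells | read-out basis = nuclear versus cytoplasmic GR-EGFP signal, averaged per well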
ATG4B inhibitor: ATG4B (human) cysteine protease inhibition; Q9Y4P1; ATG4B cleavage of LC3-PLA2, NBD-HPC fluorescence, 1 h; inhibition, % at 8.33 µM; hit rate 0.51% among 340,000; AID 504462; in the data active = inhibition above about 40%
Target sequence (Q9Y4P1 whole entry, looked up): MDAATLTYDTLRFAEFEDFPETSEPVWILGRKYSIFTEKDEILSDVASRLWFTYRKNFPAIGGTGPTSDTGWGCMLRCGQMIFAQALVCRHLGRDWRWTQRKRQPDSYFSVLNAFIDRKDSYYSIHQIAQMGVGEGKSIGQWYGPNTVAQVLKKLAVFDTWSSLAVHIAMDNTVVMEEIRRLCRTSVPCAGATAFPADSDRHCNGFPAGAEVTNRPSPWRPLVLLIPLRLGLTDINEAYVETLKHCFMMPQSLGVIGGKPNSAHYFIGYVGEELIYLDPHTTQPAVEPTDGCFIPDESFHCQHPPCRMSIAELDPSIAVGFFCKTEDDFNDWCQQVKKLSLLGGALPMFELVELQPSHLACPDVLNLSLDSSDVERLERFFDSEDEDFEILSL
MEKK2 WT-MEK5: raises or lowers MEK5 binding to wildtype human MEKK2 PB1 domain | Q9Y2U5 | bead flow cytometry, Alexa488-MEK5 binding to MEKK2 WT; actives lie on both sides | binding response (% of control), % at 10 µM | hit rate 1.1% among 290,000 | AID 1531; in the data active = binding response below about 67% or above about 130%
MEKK2wt confirm: raises or lowers MEK5 binding to wildtype human MEKK2, retest; shares compounds with MEKK3 PB1 HTS; bead flow cytometry, Alexa488-MEK5 binding to MEKK2 WT; actives lie on both sides; binding response (% of control), % at 10 µM; hit rate 2.4% among 5,900; AID 1892; in the data active = binding response below about 16% or above about 210%; inactive = in between
MEKK2mut confirm: signal of MEK5 binding to mutant human MEKK2, retest | shares compounds with MEKK3 PB1 HTS | bead flow cytometry, Alexa488-MEK5 binding to MEKK2 mutant | percent response, % at 10 µM | hit rate 2% among 5,900 | AID 1893; in the data active = percent response mostly above about 71%, no sharp cut-off; inactive = mostly below about 38%;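 note: higher means compound restores mutant binding toward wildtype level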
MEKK3-MEK5 inh: MEKK3-MEK5 PB1 inhibition, single concentration confirmation. hit rate 1.8% among 5,900. binding response (% of control), % at 10 µM. shares compounds with MEKK3 PB1 HTS. bead flow cytometry, Alexa488-MEK5 binding to MEKK3; stronger effect = lower value;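 active = binding response below 72% of control, or above a set upper limit, though filed actives all read lower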
Hits are given with their value; n = inactive; x = no result shown; [ ] = another dose, or the depositor's remark. Most compounds without a hit are left out; they make up all but 2.9% or so of the library.

SMILES	Beta2AR agonist	MEKK2mut PB1 HTS	MEKK3 PB1 HTS	Dynein cargo inh	ATG4B inhibitor	MEKK2 WT-MEK5	MEKK2wt confirm	MEKK2mut confirm	MEKK3-MEK5 inh
N=C1/C(=C\c2ccc(-c3ccc(C(=O)O)cc3)o2)C(=O)N=C2SC=C(c3ccccc3)N12	n	n	n	n	n	n	x	x	x
CCOc1ccc(C(C)C)cc1S(=O)(=O)n1ccnc1C	n	n	n	n	n	n	x	x	x
Cc1ccc(OCc2cc(C(=O)N3CCCCCCC3)no2)cc1C	n	n	n	x	n	n	x	x	x
COc1ccc(/C=C/c2cc(O)cc(OC3OC(CO)C(O)C(O)C3O)c2)cc1 (stereo not drawn)	n	x	x	x	n	x	x	x	x
CCOC(=O)c1ccc(NC(=S)NC2CCCC2)cc1	n	n	65[inhibitor]	n	n	n	n	n	n
Cc1ccc(NC(=O)c2ccc(NCCc3ccccc3)c([N+](=O)[O-])c2)cc1F	n	n	n	n	n	5.0[inhibitor]	n	n	n
COc1ccc2cc1Oc1ccc(cc1)CC1c3c(cc(OC)c4c3Oc3cc5c(cc3O4)CCNC5C2)CCN1C (stereo not drawn)	n	30.0	n	n	n	186.0	n	n	n
CN(C)CCCNc1cc(C(C)(C)C)nc2c(-c3ccccc3)cnn12	n	n	n	n	n	156.0	n	n	n
CN(c1ccccc1)P(=O)(N(C)c1ccccc1)N(C)c1ccccc1	n	n	n	n	n	n	x	x	x
C=CCSC1=C(C#N)C(c2ccccc2OCC)CC(=O)N1 (stereo not drawn)	n	n	0.0[inhibitor]	n	n	-8.0[inhibitor]	n	n	n
Cc1ccc(Nc2c(N)c(=O)oc3ccccc23)cc1	n	n	0.0[inhibitor]	n	n	0.0[inhibitor]	n	n	n
CC(OC(=O)c1cn(-c2ccccc2)nc1-c1cccnc1)C(N)=O (stereo not drawn)	n	n	n	n	n	n	x	x	x
CC(=O)Nc1ccc(S(=O)(=O)NCC(=O)OCC(=O)NCc2ccco2)cc1	n	x	x	x	n	x	x	x	x
COc1ccc(-c2nn(-c3ccccc3)cc2/C=N/NC(=O)c2ccc3c(c2)OCO3)cc1	x	x	x	n	x	x	x	x	x
O=C(CSc1nnc(NC(=O)C2CC(=O)N(c3ccc(F)cc3)C2)s1)NCc1ccco1 (stereo not drawn)	n	n	n	x	n	n	x	x	x
CC(=O)CSc1nnc2c3ccccc3nc(C(C)(C)C)n12	n	n	73[inhibitor]	n	n	63[inhibitor]	n	n	n
Cn1c(/C=C(\C#N)C(N)=S)ccc1-c1ccc(Br)cc1	n	n	n	n	n	62.0[inhibitor]	n	n	n
O=C(CNC(=O)c1ccccc1F)NCC(c1cccs1)N1CCOCC1 (stereo not drawn)	n	x	x	x	n	x	x	x	x
COc1ccc(/C=N/n2cnc3c([nH]c4ccc(C)cc43)c2=O)cc1CN1CCCC1	n	n	132	n	n	159	n	n	n
[O-]/[N+](=C/c1ccccc1)c1ccccc1	n	x	x	x	n	x	x	x	x
Cc1cc(C)c(C#N)c(N2CCCC2)n1	n	x	x	n	n	x	x	x	x
Cc1oc(-c2cccc(Cl)c2)nc1CSc1nc2c(c(=O)[nH]1)CCC2	n	n	n	n	n	n	x	x	x
O=C(O)CCCC(=O)Nc1ccc(Oc2ncnc3cc(Cl)ccc23)nc1	n	n	128	n	n	n	n	n	n
COc1ccccc1CNS(=O)(=O)c1ccc2c(c1)CC(=O)N2C	n	n	n	x	n	n	x	x	x
CCOc1ccc(OCC)c(S(=O)(=O)n2ccnc2C)c1	n	25.0	n	x	n	n	n	n	n
SMILES	Beta2AR agonist	MEKK2mut PB1 HTS	MEKK3 PB1 HTS	Dynein cargo inh	ATG4B inhibitor	MEKK2 WT-MEK5	MEKK2wt confirm	MEKK2mut confirm	MEKK3-MEK5 inh
CN1CCN(c2ccc(Cl)cc2NC(=O)c2cccc(S(=O)(=O)N(C)C)c2)CC1	n	n	n	n	n	n	x	x	x
CCOC(=O)c1cnn(CCOC(=O)C(C)(C)C)c1NC(=O)C(C)(C)C	n	n	2.0[inhibitor]	n	n	0.0[inhibitor]	n	n	n
Cc1cc(Cl)ccc1NC(=S)NCc1ccccc1Cl	n	n	128	n	n	n	n	n	n
CC(C)(C)OC(=O)C(Cl)(C(=O)OC(C)(C)C)c1ccc2nnnn2n1	n	n	n	n	n	n	x	x	x
CCCNC(=S)Nc1ccc(Cl)cc1C	n	n	n	n	n	n	x	x	x
COc1ccc(C2CC(c3cccs3)=NN2C(=O)CSc2nc3ccccc3s2)cc1 (stereo not drawn)	n	n	130	n	n	n	n	n	n
Nc1ccc2c(c1)C(=O)c1ccccc1-2	n	x	x	x	n	x	x	x	x
CCCC12CN3CCN(CC(C3)/C1=N\NC(=O)c1ccccc1N)C2	n	n	154	n	n	n	n	n	n
C=CCNc1nc(N)c([N+](=O)[O-])c(Nc2ccccc2OC)n1	n	n	n	x	n	n	x	x	x
Cc1nc(NC(=O)/C=C/c2ccccc2)sc1C(=O)NCCO	n	79	139	n	n	n	n	n	n
Cc1ccc(C)c(NC(=O)C(=O)NCCc2c[nH]c3ccccc23)c1	n	n	34[inhibitor]	n	n	35[inhibitor]	n	n	n
CCOC(=O)c1sc(NC(=O)c2ccc(S(=O)(=O)N3CCCCC3)cc2)nc1-c1ccccc1	n	n	135.0	n	n	n	n	n	n
O=C1CC(c2ccccc2)CC(O)=C1C=NCCCN1CCOCC1 (stereo not drawn)	n	n	81.0[inhibitor]	n	n	n	n	n	n
CCOC(=O)N1CCN(C(=O)C2CCN(C(=O)c3cc(OC)cc(OC)c3)CC2)CC1	n	n	142	n	n	n	n	n	n
CC(C)CN1CCNC(=O)C1CC(=O)NCc1cnn(-c2cccc(F)c2)c1 (stereo not drawn)	n	n	n	n	n	138	n	n	n
O=C1CC(N(CCc2ccccc2)C(=S)Nc2ccccc2)C(=O)N1c1ccc(Br)cc1 (stereo not drawn)	n	n	n	n	n	149	n	n	n
Cc1nn(-c2ccccc2)c(N)c1C(c1ccc(C(C)C)cc1)c1c(C)nn(-c2ccccc2)c1N	n	n	146	n	n	n	n	n	n
O=C(/C=C/c1ccc([N+](=O)[O-])cc1)NCC1CCCO1 (stereo not drawn)	n	n	n	n	n	n	x	x	x
